The values below come from ChEMBL document CHEMBL1153575, “Synthesis and in vitro anticancer activity of 2,4-azolidinedione-acetic acids derivatives” (2009).

Some results are limits rather than exact numbers.

Type in all cases: functional
Experiment [1] relates to CCRF-CEM. In words: Growth inhibition of human CCRF-CEM cells after 48 hrs by sulforhodamine B assay. The note with it: for TGI: read-out: pTGI (converted). A digest of the protocol:
(§1)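 Five-concentration assay in about 60 human tumour lines, using 10-fold dilutions from 10^-4 to 10^-8 M with 48 h continuous exposure and an SRB protein endpoint. Percent growth at each level comes from time-zero, untreated-control and treated absorbances. GI50 is 50% lower net protein increase than control. Values beyond the tested range are given as greater or less than the extreme concentration.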
(In general: Sulforhodamine B stains cellular protein and so reports cell mass.)

Experiment [2] deals with U-251. In words: Growth inhibition of human U251 cells after 48 hrs by sulforhodamine B assay. The note with it: U-251, 48 h. In outline: as §1
Experiment [3] concerns SF-268. Nature of the experiment: Cytotoxicity against human SF268 cells assessed as cell growth at 100 uM after 48 hrs by sulforhodamine B assay. Conditions: SF-268, 48 h, read-out: Activity. In outline:
(§2)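 Primary one-dose screen on a three-line panel (MCF7 breast, NCI-H460 lung, SF-268 CNS) at 10^-4 M. Cells were preincubated 24–48 h before a single addition of the agent, followed by 48 h incubation. Endpoint was SRB protein staining, reported as percent growth versus untreated controls.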

In experiment [4] the test system is NCI-H460. Nature of the experiment: Cytotoxicity against human NCI-H460 cells assessed as cell growth at 100 uM after 48 hrs by sulforhodamine B assay. The note with it: NCI-H460, 48 h, read-out: Activity. In outline:
as §2

Experiment [5] deals with MCF7. Nature of the experiment: Cytotoxicity against human MCF7 cells assessed as cell growth at 100 uM after 48 hrs by sulforhodamine B assay. The note with it: MCF7, 48 h, read-out: Activity. A digest of the protocol: as §2
Experiment [6] has as its system MDA-MB-231. Nature of the experiment: Growth inhibition of human MDA-MB-231 cells after 48 hrs by sulforhodamine B assay. Conditions: MDA-MB-231, 48 h. A digest of the protocol: as §1
Experiment [7] has as its system SN12C. In words: Growth inhibition of human SN12C cells after 48 hrs by sulforhodamine B assay. In outline:
as §1

The subject of experiment [8] is NCI-H226. In words: Growth inhibition of human NCI-H226 cells after 48 hrs by sulforhodamine B assay. Conditions: NCI-H226, 48 h. A digest of the protocol: as §1
The nature of experiment [9]: Growth inhibition of human Hs 578T cells after 48 hrs by sulforhodamine B assay. In outline: as §1
Experiment [10] in a line: Growth inhibition of human 786-O cells after 48 hrs by sulforhodamine B assay. The note with it: 786-0, 48 h. In outline:
as §1

The subject of experiment [11] is A549. In words: Growth inhibition of human A549 cells after 48 hrs by sulforhodamine B assay. The note with it: A549, 48 h. In outline: as §1
For experiment [12], the system named is HOP-62. Nature of the experiment: Growth inhibition of human HOP62 cells after 48 hrs by sulforhodamine B assay. Conditions: HOP-62, 48 h. In outline:
as §1

The subject of experiment [13] is RPMI-8226. Nature of the experiment: Growth inhibition of human RPMI8226 cells after 48 hrs by sulforhodamine B assay. Conditions: RPMI-8226, 48 h. In outline: as §1
The test system of experiment [14] is M14. Nature of the experiment: Growth inhibition of human M14 cells after 48 hrs by sulforhodamine B assay. Conditions: M14, 48 h. A digest of the protocol: as §1
For experiment [15], the system named is ACHN. In words: Growth inhibition of human ACHN cells after 48 hrs by sulforhodamine B assay. A digest of the protocol:
as §1

For experiment [16], the system named is MOLT-4. Nature of the experiment: Growth inhibition of human MOLT4 cells after 48 hrs by sulforhodamine B assay. Conditions: MOLT-4, 48 h; for CC50: read-out: pLC50 (the source's name) (converted); for TGI: read-out: pTGI (converted). In outline: as §1
Experiment [17] has as its system HOP-92. Nature of the experiment: Growth inhibition of human HOP92 cells after 48 hrs by sulforhodamine B assay. Conditions: HOP-92, 48 h; for TGI: read-out: pTGI (converted). In outline: as §1
Experiment [18] deals with HCT-116. Nature of the experiment: Growth inhibition of human HCT116 cells after 48 hrs by sulforhodamine B assay. The note with it: HCT-116, 48 h. In outline: as §1
The test system of experiment [19] is SR. In words: Growth inhibition of human SR cells after 48 hrs by sulforhodamine B assay. In outline:
as §1

Experiment [20] deals with K562. In words: Growth inhibition of human K562 cells after 48 hrs by sulforhodamine B assay. The note with it: K562, 48 h. A digest of the protocol:
as §1

Experiment [21] has as its system HL-60(TB). In words: Growth inhibition of human HL-60(TB) cells after 48 hrs by sulforhodamine B assay. Conditions: HL-60, 48 h. In outline: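 Cells inoculated and preincubated 24–48 h in microtiter plates, then exposed continuously for 48 h to five 10-fold dilutions from 10^-4 to 10^-8 M. End point by sulforhodamine B protein staining, read spectrophotometrically against untreated controls and time-zero absorbance. Percent growth computed per concentration; GI50 taken where [(Ti−Tz)/(C−Tz)]×100 = 50, expressed as log molar value.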

Where [22] appears, read: read-out: pLC50 (the source's name) (converted).

Broadly, the GI50 is the concentration at which growth is held to half of that of the control. A high value points to lower sensitivity of the cells. For orientation: LC50 means the concentration that kills 50% of the test population.

Regarding `COc1ccc(/C=C2\NC(=O)N(CC(=O)Nc3ccc(OC)cc3)C2=O)cc1`, in experiment [1], the 50% growth inhibitory concentration (GI50) is 0.195 µM, the 50% lethal concentration (LC50) is above 100 µM and the TGI is above 100 µM. In [2], halving of growth (GI50) required 30.9 µM and the LC50 is above 100 µM. The TGI in experiment [2] (read-out: pTGI (converted)) is above 100 µM.
On to `O=C(/C=C1\SC(=O)N(CC(=O)Nc2ccccc2C(F)(F)F)C1=O)Nc1ccc(F)cc1`, for which the results for the growth at 100 µM in experiment [3], in experiment [4] and in experiment [5] were 75%, 77% and 74%, respectively.
`O=C(CN1C(=O)S/C(=C/c2ccc(Cl)cc2)C1=O)Nc1cccc(C(F)(F)F)c1`: the growth at 100 µM in experiment [3] is 110%; in [4], 99%; in experiment [5] it was 100%.
The matching figures for `O=C(CN1C(=O)S/C(=C\c2ccc(Cl)cc2)C1=O)Nc1ccc(Cl)cc1`: 105%, 101% and 102%.
Taken in the same sequence, the figures for `COc1ccc(/C=C2\SC(=O)N(CC(=O)Nc3nccs3)C2=O)cc1` were 107%, 98% and 98%.
In the case of `O=C(/C=C1\SC(=O)N(CC(=O)Nc2cccc(C(F)(F)F)c2)C1=O)Nc1ccc(Cl)cc1`, the growth at 100 µM in [3] worked out at 100%; in experiment [4] it was 108%; in [5], 103%.
The matching figures for `O=C(CC1NC(=O)NC1=O)Nc1ccc(Cl)cc1` (stereo not drawn): 114%, 121% and 115%.
Take `O=C(CN1C(=O)N/C(=C/c2ccc(Cl)cc2)C1=O)Nc1cccc(C(F)(F)F)c1`: the growth at 100 µM in [3] stood at 100%; in [4], 4%; in [5], 58%. Moreover, the GI50 in experiment [6] is 4.57 µM; in [7] it was 12 µM; in experiment [8], 13.2 µM; in experiment [9], 10.5 µM; in experiment [10] it was 13.8 µM; in experiment [1], 13.5 µM. In addition, the GI50 in experiment [11] is 10.7 µM; in experiment [12] it was 12.6 µM; in [13], 0.01 µM; in experiment [14] it was 14.5 µM; in [15] it was 14.5 µM; in experiment [16], 2.51 µM. Further, the figures for the GI50 in experiment [17] and in experiment [18] were 5.37 µM and 13.8 µM, respectively. For the same compound, the LC50 in experiment [6] is above 100 µM; in experiment [7], 100 µM; in experiment [1], above 100 µM; in [12] it was 69.2 µM; in experiment [13], 28.2 µM; in experiment [17], above 100 µM. The compound also gave an LC50 in [18] above 100 µM. The TGI in experiment [6] (read-out: pTGI (converted)) was 22.9 µM; in [7] (read-out: pTGI (converted)), 34.7 µM; in [8] (read-out: pTGI (converted)), 46.8 µM; in experiment [9] (read-out: pTGI (converted)), 77.6 µM; in experiment [10] (read-out: pTGI (converted)), 35.5 µM; in [1] it was above 100 µM. In addition, the TGI in [11] (read-out: pTGI) was above 100 µM; in experiment [12] (read-out: pTGI (converted)) it was 29.5 µM; in experiment [13] (read-out: pTGI (converted)), 6.92 µM; in experiment [14] (read-out: pTGI), above 100 µM; in experiment [15] (read-out: pTGI (converted)), 28.8 µM; in [16], above 100 µM. The TGI in [17] was 28.8 µM; in [18] (read-out: pTGI (converted)), 66.1 µM. Moreover, the CC50 in experiment [8] (setting [22]) is above 100 µM; in [9] (setting [22]) it was above 100 µM; in experiment [10] (setting [22]), 89.1 µM; in [11] (setting [22]), above 100 µM; in [14] (setting [22]), above 100 µM; in experiment [15] (setting [22]), 56.2 µM. Also, the CC50 in experiment [16] is above 100 µM.
Regarding `O=C(CN1C(=O)N/C(=C\c2ccc(Cl)cc2)C1=O)Nc1ccccc1C(F)(F)F`, the GI50 in experiment [19] is 0.309 µM; in experiment [1], 1.2 µM; in experiment [20] it was 5.37 µM; in experiment [21] it was 0.295 µM; in [16], 4.57 µM; in experiment [17], 18.2 µM. Moreover, the LC50 in [19] is 52.5 µM; in [1] it was above 100 µM; in [17], above 100 µM. The TGI in [19] (read-out: pTGI (converted)) is 12.6 µM; in experiment [1], above 100 µM; in experiment [20] (read-out: pTGI) it was above 100 µM; in [21] (read-out: pTGI (converted)) it was 2 µM; in experiment [16] it was 24 µM; in experiment [17] it was 97.7 µM. Moreover, the values for the CC50 in experiment [20] (setting [22]), in [21] (setting [22]) and in experiment [16] were above 100 µM, above 100 µM and 81.3 µM, respectively.
Consider `O=C(/C=C1\SC(=O)N(CC(=O)Nc2ccc(Cl)cc2)C1=O)Nc1ccc(Cl)cc1`, for which the growth at 100 µM in experiment [3] is 116%; in [4], 107%; in experiment [5], 111%.
The matching figures for `O=C(CC1NC(=O)NC1=O)Nc1nccs1` (stereo not drawn): 114%, 108% and 111%.
Taken in the same sequence, the figures for `O=C(CN1C(=O)N/C(=C\c2ccc(F)cc2)C1=O)Nc1ccccc1C(F)(F)F` were 100%, 119% and 87%.
As for `O=C(CC1SC(=O)NC1=O)Nc1nccs1` (stereo not drawn), the figures for the growth at 100 µM in [3], in experiment [4] and in [5] were 114%, 116% and 115%, respectively.
Take `O=C(/C=C1\SC(=O)N(CC(=O)Nc2ccccc2C(F)(F)F)C1=O)Nc1ccc(Cl)cc1`: the growth at 100 µM in [3] stood at 86%; in experiment [4], 87%; in [5], 61%.
For the compound `O=C(CN1C(=O)S/C(=C\C=C\c2ccccc2)C1=O)Nc1ccc(Cl)cc1`, the growth at 100 µM in [3] came out at 98%; in experiment [4], 108%; in experiment [5], 92%.
`O=C(CN1C(=O)CNC1=O)Nc1cccc(C(F)(F)F)c1`: the growth at 100 µM in experiment [3] turned out to be 113%; in experiment [4] it was 106%; in [5] it was 111%.
